Assay results gathered from unrelated publications.
Each line is one published result; the experiments were not run side by side.
Target: Serine/threonine-protein kinase ULK1 (ULK1, Homo sapiens, UniProt O75385)
Effect on: enzyme activity
Action: inhibitor
Residues used in one study (O75385 1-1050): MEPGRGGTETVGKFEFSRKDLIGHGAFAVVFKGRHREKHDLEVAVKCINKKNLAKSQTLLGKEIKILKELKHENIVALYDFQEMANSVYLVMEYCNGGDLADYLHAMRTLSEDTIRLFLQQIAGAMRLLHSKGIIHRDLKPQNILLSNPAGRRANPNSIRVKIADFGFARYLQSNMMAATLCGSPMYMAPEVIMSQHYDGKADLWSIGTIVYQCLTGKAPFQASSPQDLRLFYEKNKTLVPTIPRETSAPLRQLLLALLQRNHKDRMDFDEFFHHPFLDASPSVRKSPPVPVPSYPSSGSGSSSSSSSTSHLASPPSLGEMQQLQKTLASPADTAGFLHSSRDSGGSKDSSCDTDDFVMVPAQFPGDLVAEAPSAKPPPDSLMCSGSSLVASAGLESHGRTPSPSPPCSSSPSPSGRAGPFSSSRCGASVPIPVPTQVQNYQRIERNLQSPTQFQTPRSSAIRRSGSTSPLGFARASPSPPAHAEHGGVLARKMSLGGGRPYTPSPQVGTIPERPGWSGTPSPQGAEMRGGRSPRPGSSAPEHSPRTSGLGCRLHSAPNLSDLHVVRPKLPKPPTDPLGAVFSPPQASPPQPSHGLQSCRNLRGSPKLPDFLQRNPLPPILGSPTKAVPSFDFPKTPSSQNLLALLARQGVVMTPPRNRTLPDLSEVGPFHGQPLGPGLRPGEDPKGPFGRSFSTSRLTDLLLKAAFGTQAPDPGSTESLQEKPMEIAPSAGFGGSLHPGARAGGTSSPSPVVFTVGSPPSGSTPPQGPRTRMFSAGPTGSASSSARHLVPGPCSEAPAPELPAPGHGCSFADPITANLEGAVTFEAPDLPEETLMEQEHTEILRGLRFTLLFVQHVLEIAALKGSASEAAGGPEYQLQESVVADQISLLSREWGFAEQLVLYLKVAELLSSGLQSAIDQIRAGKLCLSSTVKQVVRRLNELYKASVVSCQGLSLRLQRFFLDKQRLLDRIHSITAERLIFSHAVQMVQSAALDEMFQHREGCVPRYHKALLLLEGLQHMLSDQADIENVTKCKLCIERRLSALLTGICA

For COc1cc(Nc2cnc(C#N)c(O[C@H](C)CN(C)C)n2)ncc1-c1cnn(C)c1, the remaining activity was 60% (radiometric; 1 µM).
For Cc1ccc(C(=O)Nc2ccc(CN3CCN(C)CC3)c(C(F)(F)F)c2)cc1C#Cc1cnc2cccnn12, the remaining activity was 76% (23.5 nM).
The remaining activity of O=C(NCCCNc1nc(Nc2cccc(NC(=O)N3CCCC3)c2)ncc1C1CC1)C1CCC1 is reported as 17% (radiometric; 1 µM).
With COc1cc(Cl)c(C(=O)N[C@@H](CN[C@H]2CC[C@@H](N)CC2)Cc2ccc(C#N)cc2)cc1-c1ccc(CN[C@H](C)c2ccc(C)cc2)o1 the remaining activity was 95% (1 µM).
With O=C(Nc1cnn(-c2csc(C(=O)NC3COC3)c2)c1)Nc1c(F)cccc1Cl the remaining activity was 93.9% (5 µM).
With CC(C)(O)[C@H]1CC[C@H](Nc2ccc3ncc(-c4cccc(C(F)(F)F)c4)n3n2)CC1 the remaining activity was 96.2% (1 µM).
Cc1sc(C(=O)NC2COC2)cc1-n1cc(NC(=O)Nc2c(F)cccc2Cl)cn1 gave a remaining activity of 77.3% (10 µM).
Cc1nn(CC(F)(F)F)cc1Nc1nccc(NCc2ccc(S(N)(=O)=O)cc2)n1 has a remaining activity of 99% (radiometric; 1 µM).
